Converted amounts (≈) assume the structure as drawn.
Assays:
[1] = Cytotoxicity against in Balb/c mouse B cells at 10^-6 M after 48 hrs by MTT assay; format: cell-based; conditions: 1 µM
Summary of the method: (§1)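 Spleens taken aseptically from Balb/c mice (18–22 g). Single-cell suspension made in incomplete RPMI, RBCs lysed with Tris-ammonium chloride, cells washed, resuspended in complete RPMI and checked for viability by trypan blue. Cells seeded at 1 × 10⁶ cells/mL. Compounds in DMSO tested at 1×10⁻⁴, 1×10⁻⁵ and 1×10⁻⁶ M, 48 h, 37 °C, 5% CO₂.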

[2] = Cytotoxicity against in Balb/c mouse B cells at 10^-5 M after 48 hrs by MTT assay; format: cell-based; conditions: 10 µM; summary of the method: as §1
[3] = Cytotoxicity against in Balb/c mouse T cells at 10^-6 M after 48 hrs by MTT assay; format: cell-based; conditions: t-cell, 1 µM; summary of the method: as §1
[4] = Cytotoxicity against in Balb/c mouse T cells at 10^-5 M after 48 hrs by MTT assay; format: cell-based; conditions: t-cell, 10 µM; summary of the method: as §1
[5] = Cytotoxicity against in Balb/c mouse T cells at 10^-4 M after 48 hrs by MTT assay; format: cell-based; conditions: t-cell, 100 µM; summary of the method: as §1
[6] = Cytotoxicity against in Balb/c mouse B cells at 10^-4 M after 48 hrs by MTT assay; format: cell-based; conditions: 100 µM; summary of the method: as §1
[7] = Immunostimulant activity in Balb/c mouse B cells assessed as inhibition of LPS-induced cell proliferation at 10^-5 M after 48 hrs by MTT assay; format: functional; summary of the method: as §1
[8] = Immunostimulant activity in Balb/c mouse B cells assessed as inhibition of LPS-induced cell proliferation at 10^-4 M after 48 hrs by MTT assay; format: functional; summary of the method: as §1
[9] = Immunosuppressive activity in Balb/c mouse B cells assessed as inhibition of LPS-induced cell proliferation at 10^-6 M after 48 hrs by MTT assay; format: functional; summary of the method: as §1
[10] = Immunosuppressive activity in Balb/c mouse T cells assessed as inhibition of concanavalin A-induced cell proliferation at 10^-6 M after 48 hrs by MTT assay; format: functional; conditions: Mus musculus, Balb/c, T-cell, 48 h; summary of the method: as §1
[11] = Immunosuppressive activity in Balb/c mouse T cells assessed as inhibition of concanavalin A-induced cell proliferation at 10^-5 M after 48 hrs by MTT assay; format: functional; summary of the method: as §1
[12] = Immunosuppressive activity in Balb/c mouse T cells assessed as inhibition of concanavalin A-induced cell proliferation at 10^-4 M after 48 hrs by MTT assay; format: functional; summary of the method: as §1
[13] = Immunostimulant activity in Balb/c mouse B cells assessed as inhibition of LPS-induced cell proliferation at 10^-6 M after 48 hrs by MTT assay; format: functional; summary of the method: as §1
[14] = Immunostimulant activity in Balb/c mouse T cells assessed as inhibition of concanavalin A-induced cell proliferation at 10^-4 M after 48 hrs by MTT assay; format: functional; conditions: Mus musculus, Balb/c, T-cell, 48 h; summary of the method: as §1
[15] = Immunostimulant activity in Balb/c mouse T cells assessed as inhibition of concanavalin A-induced cell proliferation at 10^-6 M after 48 hrs by MTT assay; format: functional; summary of the method: as §1
[16] = Immunostimulant activity in Balb/c mouse T cells assessed as inhibition of concanavalin A-induced cell proliferation at 10^-5 M after 48 hrs by MTT assay; format: functional; summary of the method: as §1
[17] = Immunosuppressive activity in Balb/c mouse B cells assessed as inhibition of LPS-induced cell proliferation at 10^-5 M after 48 hrs by MTT assay; format: functional; summary of the method: as §1
[18] = Immunosuppressive activity in Balb/c mouse B cells assessed as inhibition of LPS-induced cell proliferation at 10^-4 M after 48 hrs by MTT assay; format: functional; summary of the method: as §1
B = assay: Immunosuppressive activity in Balb/c mouse B cells assessed as inhibition of LPS-induced cell proliferation after 48 hrs by MTT assay; format: functional, cell-based; summary of the method: as §1
Plasmodium falciparum = assay: Antimalarial activity against chloroquine-resistant Plasmodium falciparum Smith; format: functional; conditions: read-out: ED50 (the source's name)

Row | SMILES | Activity [1] | Activity [2] | Activity [3] | Activity [4] | Activity [5] | Activity [6] | inhibition at 10 µM [7] [%] | inhibition at 100 µM [8] [%] | inhibition at 1 µM [9] [%] | inhibition at 1 µM [10] [%] | inhibition at 10 µM [11] [%] | inhibition at 100 µM [12] [%] | inhibition at 1 µM [13] [%] | inhibition at 100 µM [14] [%] | inhibition at 1 µM [15] [%] | inhibition at 10 µM [16] [%] | inhibition at 10 µM [17] [%] | inhibition at 100 µM [18] [%] | inhibition (B) | EC50 (Plasmodium falciparum) [µg/mL]
1 | Cc1cc(OCc2cnnn2-c2cccc([N+](=O)[O-])c2)c(C)c2c1CC[C@H]1[C@H](C)C(=O)O[C@@H]21 | Non-toxic | Toxic | Non-toxic | Toxic | Toxic | Toxic | 0.85 | 36.8 | 24.8 | 93.9 | 93.9 | 95.1 |  |  |  |  |  |  |  | 
2 | Cc1cc(OCc2cnnn2-c2ccccc2)c(C)c2c1CC[C@H]1[C@H](C)C(=O)O[C@@H]21 | Non-toxic | Toxic | Non-toxic | Toxic | Toxic | Toxic | 8.57 | 1.42 |  | 21.4 |  |  | 30 | 97.1 |  |  |  |  |  | 
3 | COc1ccc(-n2nncc2COc2cc(C)c3c(c2C)[C@@H]2OC(=O)[C@@H](C)[C@@H]2CC3)cc1OC | Non-toxic | Non-toxic | Non-toxic | Non-toxic | Toxic | Toxic |  | 12.8 |  |  |  |  | 15.4 | 90.2 | 75.6 | 15.8 | 0.85 |  |  | 
4 | Cc1cc(OCc2cnnn2-c2ccc(Br)cc2)c(C)c2c1CC[C@H]1[C@H](C)C(=O)O[C@@H]21 | Non-toxic | Non-toxic | Non-toxic | Non-toxic | Non-toxic | Non-toxic | 36.8 |  |  | 1.21 |  |  | 26.5 | 48.8 |  | 2.43 |  | 15.4 |  | 
5 | CCCOc1ccc(-n2nncc2COc2cc(C)c3c(c2C)[C@@H]2OC(=O)[C@@H](C)[C@@H]2CC3)cc1Cl | Non-toxic | Non-toxic | Non-toxic | Non-toxic | Non-toxic | Non-toxic | 12.8 | 21.4 |  | 7.14 | 27.1 |  | 41.4 | 7.14 |  |  |  |  |  | 
6 | Cc1cc(OCc2cnnn2-c2ccc(-c3ccccc3)cc2)c(C)c2c1CC[C@H]1[C@H](C)C(=O)O[C@@H]21 | Non-toxic | Non-toxic | Non-toxic | Non-toxic | Toxic | Toxic |  | 15.4 |  |  |  |  | 17.9 | 2.43 | 35.4 | 63.4 | 3.41 |  |  | 
7 | CC(=O)Oc1cc(C)c2c(c1C)[C@@H]1OC(=O)[C@@H](C)[C@@H]1CC2 | Non-toxic | Non-toxic | Non-toxic | Non-toxic | Non-toxic | Non-toxic |  |  | 23.9 |  |  |  |  | 47.6 | 18.3 | 26.8 | 25.6 | -36.8 | Dose-dependent effect | 
8 | CC1=CC2C[C@]3(C)CC[C@H]4[C@H](C)C(=O)O[C@@H]4C13OO2 (some centres undefined) |  |  |  |  |  |  |  |  |  |  |  |  |  |  |  |  |  |  |  | 0.729 (≈ 2.76 µM)
9 | Cc1cc(OCc2cnnn2-c2cc(F)c(F)cc2Br)c(C)c2c1CC[C@H]1[C@H](C)C(=O)O[C@@H]21 | Toxic | Toxic | Toxic | Toxic | Toxic | Toxic |  |  | 20 |  | 20 | 15.7 |  |  | 21.4 |  | 21.4 | 7.14 |  | 
10 | COc1ccc(F)c(-n2nncc2COc2cc(C)c3c(c2C)[C@@H]2OC(=O)[C@@H](C)[C@@H]2CC3)c1Br | Toxic | Toxic | Toxic | Toxic | Toxic | Toxic | 1.42 |  | 1.42 | 14.3 | 37.1 | 45.7 |  |  |  |  |  | 24.3 |  | 
11 | Cc1cc(OCc2cnnn2-c2ccc(F)cc2)c(C)c2c1CC[C@H]1[C@H](C)C(=O)O[C@@H]21 | Non-toxic | Non-toxic | Non-toxic | Non-toxic | Non-toxic | Non-toxic | 10 |  |  |  |  |  | 11.4 | 70 | 12.8 | 44.3 |  | 2.85 |  | 
12 | Cc1cc(OCc2cnnn2-c2ccc3ccccc3c2)c(C)c2c1CC[C@H]1[C@H](C)C(=O)O[C@@H]21 | Non-toxic | Non-toxic | Non-toxic | Non-toxic | Toxic | Toxic |  |  |  |  |  |  | 7.69 | 13.4 | 12.2 | 2.43 | 23.1 | 1.7 |  | 
13 | Cc1cc(OCc2cnnn2-c2ccc(Br)c3ccccc23)c(C)c2c1CC[C@H]1[C@H](C)C(=O)O[C@@H]21 | Non-toxic | Toxic | Non-toxic | Toxic | Toxic | Toxic |  | 12.8 |  |  | 48.6 | 10 | 27.1 |  | 30 |  | 17.1 |  |  | 
14 | Cc1cc(OCc2cnnn2/C=C/c2ccccc2)c(C)c2c1CC[C@H]1[C@H](C)C(=O)O[C@@H]21 | Non-toxic | Non-toxic | Non-toxic | Non-toxic | Non-toxic | Non-toxic | 48.7 |  | 7.69 | 95.1 | 95.1 | 95.1 |  |  |  |  |  | 36.8 |  | 
15 | COc1c(Br)cc(C)cc1-n1nncc1COc1cc(C)c2c(c1C)[C@@H]1OC(=O)[C@@H](C)[C@@H]1CC2 | Non-toxic | Non-toxic | Non-toxic | Non-toxic | Non-toxic | Non-toxic | 28.6 | 15.7 |  |  |  |  | 27.1 | 5.71 | 5.71 | 7.14 |  |  |  | 
